Experiments:
Format in all cases: functional, cell-based
KG-1 = test: Cytotoxicity against human KG1 cells incubated for 3 days by CellTiter-Glo luminescent assay; conditions: KG-1, 72 h
Procedure, shortened: (§1)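 CellTiter-Glo viability read-out on leukemia cell lines. IC50 reported as the average of triplicates.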

Jurkat = test: Cytotoxicity against human Jurkat cells incubated for 3 days by CellTiter-Glo luminescent assay; conditions: 72 h; procedure, shortened: as §1
HL-60 = test: Cytotoxicity against human HL60 cells incubated for 3 days by CellTiter-Glo luminescent assay; conditions: HL-60, 72 h; procedure, shortened: as §1
NALM-6 = test: Cytotoxicity against human NALM6 cells incubated for 3 days by CellTiter-Glo luminescent assay; conditions: NALM-6, 72 h; procedure, shortened: as §1

Compound	IC50 (KG-1)	IC50 (Jurkat)	IC50 (HL-60)	IC50 (NALM-6)
N#Cc1ccc(NC(=O)c2ccc3cccnc3c2O)c(Cl)c1	3670 nM	550 nM	910 nM	420 nM
N#Cc1ccc(NC(=O)c2ccc(Br)cc2O)cc1Cl	960 nM	750 nM	440 nM	920 nM
COc1ccc(C(=O)Nc2ccc(C#N)cc2)c(O)c1	5430 nM	–	5470 nM	–
O=C(Nc1ccc(C(F)(F)F)cc1)c1ccc2cccnc2c1O	3510 nM	550 nM	680 nM	380 nM
O=C(Nc1ccc(C(F)(F)F)cc1)c1cc(F)ccc1O	1700 nM	580 nM	490 nM	2090 nM
O=C(Nc1cc(C(F)(F)F)cc(C(F)(F)F)c1)c1ccc(Br)cc1O	830 nM	930 nM	270 nM	1200 nM
O=C(Nc1cccc(OC(F)(F)F)c1)c1cc(F)ccc1O	830 nM	700 nM	730 nM	1370 nM
N#Cc1ccc(NC(=O)c2cc(C(F)(F)F)ccc2O)cc1	4810 nM	–	3120 nM	–
N#Cc1ccc(NC(=O)c2ccc(C(F)(F)F)cc2O)cc1	1440 nM	–	1030 nM	–
O=C(Nc1ccc(Cl)c(Br)c1)c1cc(Cl)ccc1O	680 nM	1350 nM	780 nM	3070 nM
O=C(Nc1cc(C(F)(F)F)cc(C(F)(F)F)c1)c1cc(Br)c(F)cc1O	510 nM	700 nM	250 nM	950 nM
N#Cc1ccc(NC(=O)c2cc(-c3cccnc3)ccc2O)cc1	8330 nM	–	7960 nM	–
O=C(Nc1cccc(C(F)(F)F)c1)c1cc(F)ccc1O	1010 nM	840 nM	970 nM	1800 nM
O=C(Nc1ccc(C(F)(F)F)cc1)c1cc(Br)c(F)cc1O	820 nM	880 nM	450 nM	1300 nM
O=C(Nc1ccccc1)c1cc(F)ccc1O	> 10000 nM	–	> 10000 nM	–
N#Cc1ccc(NC(=O)c2cccc(F)c2O)cc1	9690 nM	–	5390 nM	–
Cc1ccc(O)c(C(=O)Nc2ccc(C#N)cc2)c1	3370 nM	–	3920 nM	–
O=C(Nc1ccc(Cl)c(Cl)c1)c1cc(F)ccc1O	760 nM	670 nM	660 nM	1370 nM
O=C(Nc1ccc(C(F)(F)F)cc1)c1cc(Cl)ccc1O	740 nM	710 nM	510 nM	1210 nM
O=C(Nc1ccc(Br)c(Cl)c1)c1cc(F)ccc1O	670 nM	860 nM	600 nM	1250 nM
O=C(Nc1cc(C(F)(F)F)cc(C(F)(F)F)c1)c1cc(Cl)c(F)cc1O	470 nM	730 nM	430 nM	2130 nM
O=C(Nc1cc(C(F)(F)F)cc(C(F)(F)F)c1)c1cc(Cl)ccc1O [IMD-0354]	500 nM	480 nM	160 nM	630 nM
O=C(Nc1ccc(C(F)(F)F)cc1)c1ccc(F)cc1O	740 nM	800 nM	680 nM	1530 nM
O=C(Nc1ccc(Cl)cc1Cl)c1cc(F)ccc1O	850 nM	880 nM	890 nM	1620 nM
N#Cc1ccc(NC(=O)c2ccc(-c3ccncc3)cc2O)cc1	8840 nM	–	7090 nM	–
O=C(Nc1ccc(OC(F)(F)F)cc1)c1cc(F)ccc1O	780 nM	810 nM	850 nM	1210 nM

Compound	IC50 (KG-1)	IC50 (Jurkat)	IC50 (HL-60)	IC50 (NALM-6)
Cc1cc(C#N)ccc1NC(=O)c1ccc2cccnc2c1O	3240 nM	270 nM	710 nM	230 nM
N#Cc1ccc(NC(=O)c2ccccc2O)cc1	5370 nM	–	4620 nM	–
O=C(Nc1cc(C(F)(F)F)cc(C(F)(F)F)c1)c1cc(F)ccc1O	470 nM	500 nM	320 nM	620 nM
CS(=O)(=O)Nc1ccc(Cl)cc1C(=O)Nc1ccc(C#N)cc1	> 10000 nM	–	> 10000 nM	–
CN(C(=O)c1cc(F)ccc1O)c1ccc(C#N)cc1	> 10000 nM	–	> 10000 nM	–
CC(=O)Oc1cc2ccccc2cc1C(=O)Nc1ccc(C#N)cc1	1700 nM	–	1690 nM	–
O=C(Nc1ccc(OC(F)(F)F)cc1Cl)c1cc(Cl)ccc1O	620 nM	880 nM	650 nM	1350 nM
O=C(Nc1cc(Cl)cc(Cl)c1)c1cc(F)ccc1O	780 nM	710 nM	600 nM	1440 nM
N#Cc1ccc(NC(=O)c2cc(Cl)c(-c3ccccc3)cc2O)cc1	480 nM	–	520 nM	–
O=C(Nc1ccc(C(F)(F)F)cc1)c1cc(Cl)c(-c2ccccc2)cc1O	770 nM	1160 nM	490 nM	800 nM
O=C(Nc1ccc(OC(F)(F)F)c(Cl)c1)c1cc(F)ccc1O	370 nM	700 nM	550 nM	1000 nM
N#Cc1ccc(NC(=O)c2ccc(F)cc2O)cc1	3150 nM	–	1380 nM	–
N#Cc1ccc(NC(=O)c2cccc(Br)c2O)cc1	3260 nM	–	2910 nM	–
O=C(Nc1cc(F)cc(F)c1)c1ccc2cccnc2c1O	3340 nM	430 nM	510 nM	310 nM
N#Cc1ccc(NC(=O)c2cc(Cc3ccccc3)ccc2O)cc1	1930 nM	–	1740 nM	–
Cc1cccc(O)c1C(=O)Nc1ccc(C#N)cc1	7940 nM	–	6860 nM	–
O=C(Nc1ccc(Cl)c(C(F)(F)F)c1)c1cc(F)ccc1O	540 nM	530 nM	600 nM	970 nM
N#Cc1ccc(NC(=O)c2ccc(Br)cc2O)c(Cl)c1	790 nM	750 nM	730 nM	1860 nM
N#Cc1ccc(CC(=O)c2cc(F)ccc2O)cc1	> 10000 nM	–	> 10000 nM	–
Cc1ccc(C(=O)Nc2ccc(C#N)cc2)c(O)c1	2560 nM	–	2420 nM	–
N#Cc1ccc(NC(=O)c2ccc3cccnc3c2O)c(F)c1	3260 nM	420 nM	730 nM	370 nM
N#Cc1ccc2nc(-c3ccccc3O)[nH]c2c1	> 10000 nM	–	> 10000 nM	–
N#Cc1ccc(NS(=O)(=O)c2cc(F)ccc2O)cc1	> 10000 nM	–	> 10000 nM	–
O=C(Nc1ccc(C(F)(F)F)cc1)c1cc(Br)ccc1O	610 nM	620 nM	580 nM	1090 nM
O=C(Nc1ccc(OC(F)(F)F)c(Cl)c1)c1cc(Cl)ccc1O	460 nM	840 nM	450 nM	1050 nM
N#Cc1ccc(NC(=O)c2ccc(-c3ccccc3)cc2O)cc1	410 nM	–	700 nM	–

Compound	IC50 (KG-1)	IC50 (Jurkat)	IC50 (HL-60)	IC50 (NALM-6)
N#Cc1ccc(NC(=O)c2cc(Br)c(-c3ccccc3)cc2O)cc1	850 nM	–	700 nM	–
N#Cc1ccc(NC(=O)c2ccc(-c3cccnc3)cc2O)cc1	7940 nM	–	6660 nM	–
O=C(Nc1ccc(OC(F)(F)F)c(Cl)c1)c1ccc(C(F)(F)F)cc1O	640 nM	790 nM	380 nM	950 nM
N#Cc1ccc(NC(=O)c2cc(-c3ccncc3)ccc2O)cc1	7990 nM	–	5410 nM	–
O=C(Nc1ccc(C(F)(F)F)cc1)c1ccc(C(F)(F)F)cc1O	780 nM	820 nM	380 nM	1120 nM
N#Cc1ccc(NC(=O)c2ccc3cccnc3c2O)c(C#N)c1	3770 nM	270 nM	890 nM	350 nM
N#Cc1ccc(NC(=O)c2cc(Br)c3cccnc3c2O)cc1	–	230 nM	330 nM	210 nM
O=C(Nc1ccc(Cl)cc1)c1ccc2cccnc2c1O	3300 nM	510 nM	630 nM	380 nM
N#Cc1ccc(NC(=O)c2cc(Cl)ccc2O)c(Cl)c1	860 nM	620 nM	500 nM	730 nM
N#Cc1ccc(Nc2n[nH]c3ccccc23)cc1	> 10000 nM	–	> 10000 nM	–
O=C(Nc1ccc(Cl)cc1Cl)c1ccc2cccnc2c1O	3560 nM	430 nM	610 nM	450 nM
N#Cc1cccc(NC(=O)c2cc(F)ccc2O)c1	9100 nM	–	7750 nM	–
O=C(Nc1ccc([N+](=O)[O-])cc1)c1cc(F)ccc1O	1100 nM	940 nM	520 nM	2080 nM
N#Cc1ccc(NC(=O)c2cc(F)ccc2O)cc1	2670 nM	–	1420 nM	–
Cc1cccc(C(=O)Nc2ccc(C#N)cc2)c1O	8980 nM	–	> 10000 nM	–
N#Cc1ccc(NC(=O)c2ccc3ccccc3c2O)cc1	2720 nM	–	3410 nM	–
N#Cc1ccc(NC(=O)c2cccc3cc[nH]c23)cc1	> 10000 nM	–	> 10000 nM	–
N#Cc1ccc(NC(=O)c2cc(-c3ccccc3)ccc2O)cc1	1300 nM	–	1350 nM	–
N#Cc1ccc(NC(=O)c2c(O)ccc3ccccc23)cc1	3760 nM	–	4430 nM	–
COc1cccc(C(=O)Nc2ccc(C#N)cc2)c1O	> 10000 nM	–	> 10000 nM	–
N#Cc1ccc(NC(=O)c2ccc(Cl)cc2O)cc1	1920 nM	–	1300 nM	–
COc1cc2ccccc2cc1C(=O)Nc1ccc(C#N)cc1	> 10000 nM	–	> 10000 nM	–
N#Cc1ccc(NC(=O)c2c(O)cccc2F)cc1	> 10000 nM	–	> 10000 nM	–
N#Cc1ccc(NC(=O)c2ccc[nH]c2=O)cc1	> 10000 nM	–	> 10000 nM	–
N#Cc1ccc(NC(=O)c2ccc(Br)cc2O)cc1	1450 nM	–	1210 nM	–
